Source: ChEMBL document CHEMBL1938297, “Synthesis, radiofluorination and pharmacological evaluation of a fluoromethyl spirocyclic PET tracer for central σ1 receptors and comparison with fluoroalkyl homologs” (Bioorg Med Chem, 2012)

Legend:
[1] = Chemical stability of the compound in 0.9% NaCl solution at pH 7.2 assessed as compound remaining after 2 hrs by radio-HPLC/TLC analysis; type: physicochemical; settings: read-out: Stability
Outline: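 Radiotracer incubated 120 min at 40 °C in 0.9% NaCl (pH 7.2), phosphate-saline (0.1 M sodium phosphate, 0.15 M NaCl, pH 7.2) or 0.01 M TRIS–HCl (pH 7.4 at 21 °C). Aliquots were taken at set times and analysed by radio-TLC on silica and by gradient radio-HPLC on RP-18 (MeCN/20 mM ammonium acetate, 254 nm), giving % unchanged tracer; n = 2.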

[2] = test system: Brain; test: Biodistribution in CD1 mouse brain at 300 kBq, iv after 30 mins by gamma counting; type: ADME, organism-based; settings: in vivo, 0.5 h
Outline: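 Female CD-1 mice received [18F]1 (300 kBq) i.v.; 3–6 animals per time point anesthetized at 5, 30, 60 or 120 min p.i., blood and urine collected, animals euthanized by cervical dislocation, organs dissected and weighed. Radioactivity counted in a calibrated gamma counter; % ID/g = tissue counts / initial dose counts / tissue weight; means with SD.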

[3] = test system: Cerebellum; test: Biodistribution in CD1 mouse cerebellum in brain saggital section at 24 MBq, iv at 45 mins by autoradiography; type: ADME, organism-based; settings: in vivo, 0.75 h
Outline: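 Female CD-1 mouse given [18F]1 (24 MBq) i.v. and sacrificed at 45 min. Brain hemispheres frozen in isopentane (−35 °C), cut into 12 µm sagittal cryosections, thaw-mounted, air-dried and exposed to 18F-sensitive storage phosphor screens. Anterior olfactory bulb served as nontarget region for target-to-nontarget ratios.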

[4] = test system: Liver; test: Biodistribution in CD1 mouse liver at 300 kBq, iv after 120 mins by gamma counting; type: ADME, organism-based; settings: in vivo, 2 h
Outline: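 Female CD-1 mice received the 18F tracer iv at 300 kBq in 0.9% NaCl containing 5% ethanol; 3–6 animals per time point (5, 30, 60, 120 min p.i.). Animals anaesthetized, blood and urine collected, killed by cervical luxation, organs dissected and weighed, counted in calibrated gamma counter. %ID/g = tissue counts / initial dose counts / tissue weight; mean with SD.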

SMILES: [18F]CC1OC2(CCN(Cc3ccccc3)CC2)c2ccccc21 (centres undefined)
- remaining at 2 h [1]: 96.9%
- Drug uptake [2]: 4.56 % ID/g
- Drug uptake [3]: Active
- Drug uptake [4]: 3.95 % ID/g
